The list is not random: actives were taken first. Their share in the collection is about 2.2%.
CSN inh = inhibitors of CSN-mediated cullin deneddylation, primary screen, biochemical, fluorescence polarization, uHTS. AID 651999, 2013. Purified CSN, SCF-Nedd8-OG deneddylation. COP9 signalosome complex subunit 5 (Homo sapiens), Q92905. inhibition, % at 12.5 µM. 360,000 tested, 0.38% active;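 active means pattern-corrected inhibition above about 35%, with an unprinted fluorescence ratio check between 0.5 and 1.5, limit read from the data, passing the limit was not always enough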;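 further: 0% = enzyme with substrate and 100% = substrate without enzyme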
Target sequence (Q92905 whole entry, looked up, one chain of several): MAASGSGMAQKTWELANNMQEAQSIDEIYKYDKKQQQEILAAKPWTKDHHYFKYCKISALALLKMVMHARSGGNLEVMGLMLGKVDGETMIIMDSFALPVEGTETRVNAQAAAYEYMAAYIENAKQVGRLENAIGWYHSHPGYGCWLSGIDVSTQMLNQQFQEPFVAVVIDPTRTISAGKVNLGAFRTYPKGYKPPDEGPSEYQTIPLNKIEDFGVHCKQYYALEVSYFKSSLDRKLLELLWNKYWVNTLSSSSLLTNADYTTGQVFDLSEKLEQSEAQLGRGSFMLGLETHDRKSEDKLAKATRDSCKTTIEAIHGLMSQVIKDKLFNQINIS
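Assay system: purified human Csn5 enzyme expressed in HEK293T cells; measure: % inhibition; also added: SCFSkp2-Nedd8OG substrate at 10 nM final; technique: fluorescence polarization; times: reaction 90 min, room temperature; medium: Tris buffer pH 7.5, NaCl, DTT, Tween-20, trehalose, ovalbumin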
Myeloid diff MLP = induction of myeloid progenitor differentiation, primary screen, cell-based, flow cytometry, MLPCN library. ER-HoxA9 myeloid progenitors, lysozyme-GFP differentiation. calls only at 10 µM. 360,000 tested, 1% active. AID 624256, 2012;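 active means normalized GFP-positive differentiation at or above the plate's own cutoff, the solvent-only control mean plus 3 SD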;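 further: cells exposed to compound for four days before flow analysis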
HNF4A DNA FP = change in binding of human HNF4A to DNA, primary screen, biochemical, fluorescence polarization, FITC-DNA | 360,000 tested, 0.3% active | activity change, % at 10 µM | 1 h | Hepatocyte nuclear factor 4-alpha (Homo sapiens), P41235; in the data active means activity change above about 30%, passing the limit was not always enough
Granule exo inh = LAMP-1 surface exposure blockers, TALL-104 cells – cell-based, flow cytometry, MLPCN library, primary screen | TALL-104 LAMP-1 surface exposure; cells stimulated with thapsigargin and PMA | inhibition, % at 10 µM | 360,000 tested, 0.66% active;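 active means inhibition above about 55%, limit read from the data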
The depositor's hits bear a star; i = inactive; . = not tested or not shown; + = active, no number.

SMILES	CSN inh	Myeloid diff MLP	HNF4A DNA FP	Granule exo inh
Cc1ccc(NS(=O)(=O)c2cc(-c3n[nH]c(=O)c4ccccc34)ccc2C)cc1	-3	+	-1	17
CCS(=O)(=O)N1N=C(c2ccc(NS(C)(=O)=O)cc2)CC1c1ccccc1 (centres undefined)	35*	+	86*	-4
CC(=O)Nc1ccc(C(=O)CN2C(=O)NC3(CCCc4ccccc43)C2=O)c(F)c1 (centres undefined)	2	i	4	1
Oc1c(C=Nc2ccccc2)sc2ccccc12	16	i	37*	0
CCOc1ccc(CNC(=O)Nc2ccccc2)cc1	-3	i	1	-6
CC(=O)Nc1ccc(/C(C)=N/NS(=O)(=O)c2ccc(C)cc2)cc1	-8	.	-3	0
Cc1ccc(C)n1NC(=O)c1ccccc1	8	i	4	-1
COc1ccccc1C(=O)Nc1ccnn1C1CCN(C/C=C/c2ccc(F)cc2)CC1	8	+	-1	20
O=C(NCC1CCCO1)/C(=C/c1ccccc1F)NC(=O)c1ccccc1 (centres undefined)	1	i	0	-5
NC(=O)CSc1nnc(-c2cccc(S(=O)(=O)N3CCCCC3)c2)o1	3	i	-1	-3
Cc1cc(F)ccc1NS(=O)(=O)c1cccc2nsnc12	3	.	3	-5
N#Cc1ccc(-c2nc3c4ccccc4ccn3c2CC2CCCCC2)cc1	1	i	2	-12
COc1ccc(-c2cc(-c3ccccc3)c(C#N)c(S(C)(=O)=O)n2)cc1	-5	.	-2	2
O=C1NC(=S)S/C1=C\c1ccc(SCc2ccccc2)o1	69	i	35*	12
Cc1nn(CCOc2ccccc2)c(=O)n1-c1ccc(F)cc1	-1	i	-3	4
CCc1ccccc1NC(=O)/C(C#N)=C/c1ccc(Sc2ccccc2)o1	-4	i	3	3
CC1Cc2ccccc2N1C(=S)Nc1ccc(S(N)(=O)=O)cc1 (centres undefined)	-4	+	9	4
O=C1NC2(CCCCCC2)C(=O)N1Cc1ccccc1	-2	i	-2	2
COCCN(C(=O)c1ccccc1F)c1nnc(-c2ccc(OC)cc2)s1	-4	i	2	-2
CCCCN1C(N)=NC[C@H]1Cc1ccc(O)cc1	0	i	1	2
CCCC(C(=O)Nc1ccc(S(=O)(=O)Nc2ncccn2)cc1)c1ccccc1 (centres undefined)	0	i	34*	-3
C=CCn1c(/N=C/c2ccc(N(C)C)cc2)nc2ccccc21	26	i	59*	1
COc1cc(/C=C2\CCC(C3CCCC3)C2=O)cc(OC)c1OC (centres undefined)	-2	i	-1	0
C[C@H](NC(=O)[C@@H]1Cc2ccccc2CN1)C(=O)Nc1ccc2c(c1)OCO2	0	i	-3	2
CN1CCN(C(=O)c2ccc3c(c2)N(Cc2ccc(Cl)cc2)C(=O)c2ccccc2S3=O)CC1 (centres undefined)	-3	+	2	17
SMILES	CSN inh	Myeloid diff MLP	HNF4A DNA FP	Granule exo inh
CCN(C(=S)Nc1cc(S(=O)(=O)N2CCOCC2)ccc1Cl)c1cccc2ccccc12	23	i	0	61*
O=C(CN1CCOCC1)Nc1ccc(Cl)cn1	4	i	0	-1
O=C(Cn1nnc(-c2ccccc2NC(=O)c2cccs2)n1)Nc1ccccc1	2	i	0	0
Oc1ccc(CNc2ccc(F)cc2)c2cccnc12	0	+	3	30
CN1CCC(N2CCN(C3CN(C4CCCC4)S(=O)(=O)C3)CC2)CC1 (centres undefined)	144*	i	3	2
CCCCN(C)C1=CC2=CC(=C(C#N)C#N)CCC2CC1 (centres undefined)	-75	+	-98	38
Cc1ccc2nc(N/N=C\c3ccc([N+](=O)[O-])o3)nc(-c3ccccc3)c2c1	0	i	18	5
CN(C)CCCN(C(=O)/C=C/c1cccs1)c1nc2ccc(F)cc2s1	11	+	5	10
CCn1nc([N+](=O)[O-])c(C(C#N)c2nc3cc(C(F)(F)F)ccc3s2)c(Cl)c1=O (centres undefined)	-13	+	-2	83*
Nc1ccc2c3c(cccc13)CC2	2	+	7	-2
CCC(=O)c1ccc(OCC(=O)OC(C)C(=O)NCc2ccc3c(c2)OCO3)cc1 (centres undefined)	-2	.	1	3
CCOc1cc(/C=C2/C(=O)ON=C2C)ccc1OCc1ccccc1F	8	i	4	78*
CCNC(=S)Nc1ccc(N2CCCCC2)cc1	15	i	4	1
CCc1cc(=O)oc2cc(OCc3ccc(C(=O)O)o3)ccc12	-2	+	-1	-3
O=C(NCCCn1ccnc1)c1ccc2nccnc2c1	-3	+	-1	9
O=C(OCC(O)COC(=O)c1cccnc1)c1cccnc1	0	+	0	4
COc1ccc(NC(=O)C2(S(=O)(=O)c3ccc(C)cc3)CC2)cc1	-1	i	1	-7
CC(=O)Nc1ccc(S(=O)(=O)NCCSCc2cccc(Cl)c2)cc1	-2	+	2	3
Cc1ccnc2nc(C(=O)OCC(=O)c3ccc(NC(=O)CC(C)C)cc3)nn12	1	i	3	3
N=c1c(S(=O)(=O)c2ccc(Br)cc2)cc2c(=O)n3ccccc3nc2n1C1CCCC1	1	i	1	0
CCC(C(=O)Nc1ccccc1OC)n1c(C(=O)OC)cc2ccsc21 (centres undefined)	1	+	4	-2
CC(OC(=O)CC(C)c1ccccc1)C(=O)Nc1ccc(Cl)cn1 (centres undefined)	43*	i	-1	-8
CC(C)Cn1c(SC(C)C(=O)Nc2ccc3c(c2)OCCO3)nc2ccccc2c1=O (centres undefined)	5	i	-3	2
COCCOC(=O)/C(=C/c1ccc(OC(=O)c2ccccc2)cc1)C(C)=O	3	i	0	0
CN(C)C(CNC(=O)CCc1nc2cc(Cl)ccc2n(Cc2ccccc2)c1=O)c1ccccc1 (centres undefined)	2	i	5	8
COc1ccc(/C=N/n2cnc3c([nH]c4ccc(F)cc43)c2=O)cc1CN1CCCC1	85*	i	7	8
O=c1oc2cc(O)ccc2cc1-c1nc2c(s1)CCc1ccccc1-2	-96	+	-95	7
CCOc1ccc2[nH]c3nc(SCC(=O)OC(C)C)nnc3c2c1	7	i	1	-4
CNc1sc(C(=O)c2cccs2)c(N)c1-c1nc2ccccc2s1	1	i	13	65*

Screening results from PubChem.
